ChEMBL document CHEMBL1145016, “Synthesis and antitumor activity of conjugates of muramyldipeptide or normuramyldipeptide with hydroxyacridine/acridone derivatives” (J Med Chem, 2003)
The source made the active and inactive calls. The rule behind the calls is not given here.

Experiments:
NCI-H460 [1] = assay: Tested for cytotoxicity of compound against NCI-H460 (lung)cell line; IA means inactive.; format: functional, cell-based; settings: Homo sapiens
SF-268 [2] = assay: Tested for cytotoxicity of compound against SF-268 (CNS) cell line; IA means inactive.; format: functional, cell-based; settings: Homo sapiens
MCF7 [3] = assay: Tested for cytotoxicity of compound against MCF-7 (breast) cell line; IA means inactive.; format: functional, cell-based; settings: Homo sapiens
[4] = Tested for cytotoxicity (lethal concentration) of compound, activity expressed as MID log LC50; format: functional
Outline: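 MID is the calculated mean of LC50 concentrations (M) across the cell line panel, where LC50 is the half-lethal concentration. It is reported as a log value.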

MCF7 [5] = assay: Tested for cytotoxicity of compound against MCF-7 (breast) cell line; Compound was active.; format: functional, cell-based; settings: Homo sapiens
SF-268 [6] = assay: Tested for cytotoxicity of compound against SF-268 (CNS) cell line; Compound was active.; format: functional, cell-based; settings: Homo sapiens
NCI-H460 [7] = assay: Tested for cytotoxicity of compound against NCI-H460 (lung)cell line; Compound was active.; format: functional, cell-based; settings: Homo sapiens

With `CC(=O)N[C@@H]1[C@H](OCc2ccccc2)OC(CO)C(O)[C@H]1OC(C)C(=O)N[C@@H](C(=O)N[C@H](CCC(=O)OCCCNC(=O)c1cccc2cc3ccccc3nc12)C(N)=O)C(C)C` (some centres undefined) the IA (NCI-H460 [1]) was “inactive”, the IA (SF-268 [2]) was “inactive” and the IA (MCF7 [3]) was “inactive”.
With `CC(=O)N[C@@H]1[C@H](OCc2ccccc2)OC(CO)C(O)[C@H]1OC(C)C(=O)N[C@H](C)C(=O)N[C@H](CCC(=O)OCCCNC(=O)c1cccc2cc3ccccc3nc12)C(N)=O` (some centres undefined) the IA (NCI-H460 [1]) was “inactive”, the IA (SF-268 [2]) was “inactive” and the IA (MCF7 [3]) was “inactive”.
For `CC(=O)N[C@@H]1[C@H](OCc2ccccc2)OC(CO)C(O)[C@H]1OCC(=O)N[C@H](C)C(=O)N[C@H](CCC(=O)OCCNC(=O)c1cccc2c(=O)c3ccccc3[nH]c12)C(N)=O` (some centres undefined), the IA (NCI-H460 [1]) was “inactive”, the IA (SF-268 [2]) was “inactive” and the IA (MCF7 [3]) was “inactive”.
In the case of `CC(=O)N[C@@H]1[C@H](OCc2ccccc2)OC(CO)C(O)[C@H]1OCC(=O)N[C@H](C)C(=O)N[C@H](CCC(=O)OCCNC(=O)c1cccc2cc3ccccc3nc12)C(N)=O` (some centres undefined), the IA (NCI-H460 [1]) is reported as “inactive”, the IA (SF-268 [2]) is reported as “inactive” and the IA (MCF7 [3]) is reported as “inactive”.
With `CC(=O)N[C@@H]1[C@H](OCc2ccccc2)OC(CO)C(O)[C@H]1OCC(=O)N[C@H](C)C(=O)N[C@H](CCC(=O)OCCCNC(=O)c1cccc2c(=O)c3ccccc3[nH]c12)C(N)=O` (some centres undefined) the “MID log LC50” value [4] was 4.04 M, the Cytotoxicity (MCF7 [5]) was “Active” and the Cytotoxicity (SF-268 [6]) was “Active”. For the same molecule, the Cytotoxicity (NCI-H460 [7]) was “Active”.
With `CC(=O)N[C@@H]1[C@H](OCc2ccccc2)OC(CO)C(O)[C@H]1OC(C)C(=O)N[C@H](C)C(=O)N[C@H](CCC(=O)OCCCCNC(=O)c1cccc2cc3ccccc3nc12)C(N)=O` (some centres undefined) the IA (NCI-H460 [1]) was “inactive”, the IA (SF-268 [2]) was “inactive” and the IA (MCF7 [3]) was “inactive”.
